A selection: hits, their analogues and other compounds. The true share with any hit is near 1.9%.
pCIP destab = lowers stability of the mouse p/CIP coactivator protein; Q05BA5; F442A p/CIP-EGFP cells, EGFP fluorescence, 16 h; decrease of EGFP signal, % at 10 µM; 290,000 compounds, 0.01% hits;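 active = EGFP signal decrease of at least 30% at 10 µM or well 3 SD below plate mean, unless failing retest; inactive = the rest, including hits failing retest or dose response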
Dynein transport = dynein cargo transport inhibition | 3617.4 mouse cells, GR-EGFP nuclear translocation imaging; test concentration mostly 20 µM; stimulated with dexamethasone, 1 µM; hits give low values | z-score, hits read low | 220,000 compounds, 0.47% hits | AID 1381;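 active = plate z-score of nuclear minus cytoplasmic receptor signal below a set negative limit, without overly bright fluorescence or cell loss, cut at about -3.5 in these data, passing the limit was not always enough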;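 also: z-score of nuclear minus cytoplasmic ring GR-EGFP intensity difference per well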
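Also added – dexamethasone, 1.0 µM final · Buffer or medium – tet-free, stripped-serum medium · Schedule – induction 48 h, compound 1 h, agonist 30 min · Detection – formaldehyde fixation, Hoechst nuclear stain, 10x automated fluorescence imaging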
NCF1 inh = p47phox (human) inhibition; P14598; p47phox/p22phox peptide binding, fluorescence polarization, 2 h; inhibition, % at 24.7 µM; 220,000 compounds, 0.53% hits; AID 1274;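 active = inhibition above about 30%, limit read from the data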;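 also: 0% = p47phox with labelled peptide and 100% = labelled peptide alone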
Target sequence (P14598 whole entry, looked up): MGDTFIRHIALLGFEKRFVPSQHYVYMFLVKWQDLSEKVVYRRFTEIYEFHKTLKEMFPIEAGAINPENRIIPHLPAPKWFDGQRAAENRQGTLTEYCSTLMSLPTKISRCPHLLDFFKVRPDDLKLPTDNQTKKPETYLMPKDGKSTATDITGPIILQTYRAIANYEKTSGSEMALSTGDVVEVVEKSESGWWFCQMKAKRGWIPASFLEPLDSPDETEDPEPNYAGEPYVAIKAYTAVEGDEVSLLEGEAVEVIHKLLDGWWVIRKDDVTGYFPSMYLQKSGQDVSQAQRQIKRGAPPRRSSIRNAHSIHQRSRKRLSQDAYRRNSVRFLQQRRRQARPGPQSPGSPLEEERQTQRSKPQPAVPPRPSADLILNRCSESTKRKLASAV
RAM inhibit = blocks the yeast RAM network. 190,000 compounds, 1.8% hits. inhibition, % at 50 µM. S. cerevisiae dse1pr::URA3 reporter, 5-FOA growth OD615, 2 d; analog-sensitive cbk1-as2 kinase mutant strain;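 active = inhibition above a set limit, 3 SD over mean compound inhibition, cut at about 8.4% in these data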;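 also: 0% = DMSO-only wells with no growth and 100% = 10 µM 1-NA-PP1 full growth; inhibition rescues growth on 5-FOA so higher OD means more RAM inhibition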
Starred values were filed as active, the others as inactive; . = no result shown.

SMILES | pCIP destab | Dynein transport | NCF1 inh | RAM inhibit
CCN(CC)c1ccc(/C=C(\C#N)C(=O)c2ccc(Br)cc2)cc1 | -10 | -0.99 | -258 | 9.2*
Cc1c(C(=O)NCc2nnc(-c3ccccc3)o2)oc2c(F)cccc12 | 0 | . | . | .
Cc1ccc(C2(C)NC(=O)N(CC(=O)NC(=O)NC(C)C)C2=O)cc1 (stereo not drawn) | -14 | . | . | .
O=[N+]([O-])c1ccc(COc2ccc(CNc3ccccc3)cc2)cc1 | 5 | 1.6 | -6 | 2
Cc1ccc(-c2nc(CSc3nc4ccccc4c(=O)n3C)cs2)cc1 | -4 | -0.38 | -42 | 11*
Cc1ccc(NC(=O)CN2C(=O)NC3(CCCc4ccccc43)C2=O)cc1S(=O)(=O)N1CCOCC1 (stereo not drawn) | -17 | 2.2 | 40* | 0
Cc1cccc(COc2ccc(/C=C3/C(=O)N(C)C(=S)N3C)cc2)c1 | -5 | . | . | .
COc1ccc2nc(Nc3nc(CSc4ccc(C)cc4)cc(=O)[nH]3)nc(C)c2c1 | 2 | 0.3 | 16 | 11*
CCOC(=O)c1ccc(NC(=O)Cn2ncc(Cl)c(Cl)c2=O)cc1 | 2 | -4.2* | 10 | 1
O=C(N=Nc1c(O)n(Cc2ccccc2)c2ccccc12)c1cc2ccccc2cc1O | 4 | -0.31 | 40* | 3
CC1=C(C(=O)OCc2ccccc2)C(c2ccc(-c3ccccc3)cc2)NC(=O)N1CCCCCC(=O)O (stereo not drawn) | -5 | -0.046 | -9 | 11*
CCCOc1ccc(-c2nc(C#N)c(N3CCN(C)CC3)o2)cc1 | -9 | 0.68 | -15 | 0
O=C1c2cccc3cccc(c23)C(=O)N1CCN1CCN(C(=S)Nc2ccccc2)CC1 | -4 | 0.065 | 4 | 1
O=C(CCC1CCCN(C(=O)CCCc2ccccc2)C1)N1CCN(c2ccccn2)CC1 (stereo not drawn) | 1 | 0.62 | 95* | .
COc1ccc(-[n+]2c(C)cc(/C=C3\Sc4ccccc4N3C)cc2C)cc1 | -589 | -6.1 | 7 | 1
COc1cc(/C=C(/C#N)c2ccccc2F)ccc1OCc1ccccc1 | -3 | -0.22 | -2 | 10*
O=C(CSc1nnc(SCc2ccccc2)s1)N/N=C/C=C\c1ccco1 | -6 | -0.92 | -14 | 11*
O=C(NCC1CCCO1)c1ccc2c(c1)N(Cc1ccccc1)C(=O)CS2 (stereo not drawn) | 0 | . | . | .
CCn1c(Cc2ccccc2)nnc1SCC(=O)Nc1nc2ccccc2s1 | -2 | 0.98 | -7 | 8
COc1ccc(C(=O)Nc2nnc(Cc3ccc(OC)c(OC)c3)s2)cc1 | -2 | . | . | .
Cc1sc(/C=C2\C(=O)ON=C2c2ccccc2)cc1Br | 8 | -0.71 | -18 | 4
COc1cc(C2CC(=O)Nc3c2c(=O)nc2c(C)cccn32)cc(OC)c1OC (stereo not drawn) | 2 | -0.31 | -9 | 0
Cc1c(C(=O)N/N=C/c2cccnc2)nnn1-c1nonc1N | -2 | . | . | .
Cc1ccc(OCCSCc2nnc(NC(=O)Nc3cccc(Cl)c3)s2)cc1 | 0 | -0.54 | -36 | 8.4*
COc1ccc(Cc2nnc(NC(=O)CSc3ccc(C)cc3)s2)cc1OC | -10 | 0.085 | -3 | 2
SMILES | pCIP destab | Dynein transport | NCF1 inh | RAM inhibit
O=C(Nc1ccccc1)c1cc([N+](=O)[O-])ccc1Cl | -6 | 0.24 | 42* | .
C=CCn1c(CSc2ccccc2[N+](=O)[O-])n[nH]c1=S | -4 | . | . | .
O=C(CSc1nnc(-c2ccco2)n1Cc1ccco1)Nc1ccccc1 | 6 | -0.29 | -22 | 11*
O=C(NCCN1C(=O)S/C(=C/c2ccccc2)C1=O)C1CCCN1C(=O)c1cccs1 (stereo not drawn) | -4 | -0.83 | 3 | 9.5*
CCc1ccc(OCC(=O)c2c(O)c3ccccc3oc2=O)cc1 | -4 | -0.15 | -23 | 2
CCOC(=O)C(C)(C)N(Cc1ccccc1C)S(=O)(=O)c1ccc(Cl)c([N+](=O)[O-])c1 | 1 | -2 | 0 | 9.3*
C=CCN1C(=O)C(Cc2ccccc2)S/C1=N/N=C/c1cccs1 (stereo not drawn) | -3 | -1 | -11 | 8
N#CC1=C(N)C(C#N)(C#N)[C@H](c2cccnc2)[C@H]2CN(C(=O)OCc3ccccc3)CC=C12 | -8 | -0.28 | -1 | 4
O=S(=O)(O/N=C1\CCCc2ccccc21)c1ccccc1 | -12 | -0.54 | -8 | 0
Cc1cc(=O)oc2cc(OCC(=O)c3ccc4c(c3)NC(=O)CO4)ccc12 | 3 | -1.8 | 37* | 0
CCOc1ccc(CCNS(=O)(=O)c2cc3c(cc2C)NC(=O)CO3)cc1OCC | -5 | . | . | .
Brc1ccc2c(c1)OCCOCCOCCOCCOCCOCCO2 | 3 | 2.7 | 0 | 1
CCOC(=O)C1=C(C)N=c2s/c(=C3\C(=O)Nc4ccccc43)c(=O)n2C1c1ccc2c(c1)OCO2 (stereo not drawn) | -7 | -1.6 | -15 | 10*
CCc1nnc(NS(=O)(=O)c2ccc(NC(=O)/C=C/c3ccccc3Cl)cc2)s1 | -5 | -0.57 | -44 | 8.8*
Cc1ccc(Cn2c(C)cc3c(c2=O)C(c2cccs2)C(C#N)=C(N)O3)cc1 (stereo not drawn) | 6 | -0.52 | 0 | 8.7*
CCOC(=O)/C(=N\Nc1ccc(OC)cc1)c1csc(Nc2ccccc2)n1 | 3 | 0.98 | -9 | 11*
CCOC(=O)C(=CNc1ccc2c(c1)c1ccccc1n2CC)C(=O)OCC | 2 | 0.26 | -16 | .
COc1ccc(/C(C)=N/NC(=O)c2ccc(NS(=O)(=O)c3cccs3)cc2)cc1 | -12 | 0.71 | -2 | .
O=[N+]([O-])c1ccccc1-c1ccc(C(=S)N2CCCC2)o1 | -13 | -0.18 | -1 | 2
Cc1cc(N)c2cc(NC(=O)/C=C/c3ccccc3Cl)ccc2n1 | -4 | -6.6 | 97* | .
COc1ccc(NC(=O)CN2CCN(CC(=O)Nc3ccc(OC)cc3)CC2)cc1 | -21 | . | . | .
CNC(=O)C1CCN(S(=O)(=O)c2c(C)noc2/C=C/c2ccc(C)cc2)CC1 | -3 | . | . | .
COc1ccc(NC(=O)CSc2nnc(COc3ccccc3)n2Cc2ccco2)cc1OC | -10 | -0.81 | -20 | 9.9*
N#CC(C(=O)OC1CCCCC1)c1nc2ccccc2nc1N1CCOCC1 (stereo not drawn) | 6 | -0.91 | -8 | 3
NS(=O)(=O)c1ccc(Nc2nc3ccccc3nc2NS(=O)(=O)c2cccc([N+](=O)[O-])c2)cc1 | -6 | -0.64 | -64 | 8.6*

Bioassay records deposited in PubChem BioAssay by several laboratories.
